In ChEMBL document CHEMBL1133007, “Synthesis and in vitro evaluation of novel morpholinyl- and methylpiperazinylacyloxyalkyl prodrugs of 2-(6-methoxy-2-naphthyl)propionic acid (Naproxen) for topical drug delivery” (J Med Chem, 2000):
Converted amounts (≈) assume the structure as drawn.

What was measured:
[1] = Evaluated for the time by which 50% of total naproxen is formed in 80% human serum at a pH of 7.4; type: ADME; details: pH 7.4
In short: (§1)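 Human serum diluted to 80% with 0.16 M phosphate buffer pH 7.4, 37 °C. Prodrug dissolved in buffer, then preheated serum added. Aliquots were quenched in ethanol and centrifuged, and the supernatant was analysed by HPLC for remaining prodrug and released naproxen. Pseudo-first-order t1/2 came from the slope of log remaining prodrug vs time. f50% is the time at which 50% of total naproxen formed. Mean of n = 2.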

[2] = Evaluated for the apparent partition coefficient between 1-octanol and phosphate buffer at pH 7.4; type: physicochemical; details: 1-octanol/phosphate buffer
In short: (§2)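 Shake-flask log Papp at room temperature. Compound in phosphate buffer (pH 5.0 or 7.4) was shaken with buffer-saturated 1-octanol for 30 min (pH 5.0) or 15 min (pH 7.4), and phases were separated by centrifugation. Buffer-phase concentration was measured by HPLC before and after partitioning.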

Homo sapiens [3] = species on record: Homo sapiens; assay: Evaluated for the Steady-state fluxes (Jss) for delivery of total Naproxen species through excised human skin in Vitro in Isotonic phosphate buffer (0.05 M) at pH 7.4; type: ADME
In short: (§3)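 Excised postmortem human skin, epidermis heat-separated (60 °C water, 2 min), dried, frozen, then rehydrated and mounted in Franz-type diffusion cells (area 0.71 cm2). Donor was a saturated suspension in 0.05 M phosphate buffer at the stated pH. Receptor was isotonic 0.05 M phosphate pH 7.4, stirred at 37 °C and sampled at intervals. Total naproxen, intermediate and prodrug were measured by HPLC. Jss is the steady-state slope per area; mean ± SE, n = 3-12.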

[4] = Evaluated for the solubility in aqueous solution at pH 5.0; type: ADME
In short: (§4)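 Excess compound was stirred in 0.16 M phosphate buffer at room temperature, 60 min at pH 5.0 or 30 min at pH 7.4, with pH held constant. The mixture was filtered (0.45 µm) and the filtrate quantified by reversed-phase HPLC.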

[5] = Evaluated for 50% hydrolysis rate in 80% human serum at a pH of 7.4; type: ADME; details: pH 7.4; in short: as §1
[6] = Evaluated for the solubility in aqueous solution at pH 7.4; type: ADME; in short: as §4
[7] = Evaluated for 50% hydrolysis rate in phosphate buffer at pH 7.4 at 37 degrees C; type: ADME
In short: (§5)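 Chemical stability in phosphate buffer (0.16 M, ionic strength 0.5) at pH 7.4 or 5.0, in a 37 °C thermostatted water bath. Samples were taken at intervals and analysed by HPLC for remaining prodrug. Pseudo-first-order t1/2 was calculated from the slope of the linear part of log remaining prodrug vs time.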

[8] = Evaluated for 50% hydrolysis rate in phosphate buffer at 5.0 at 37 degrees C; type: ADME; details: pH 5; in short: as §5
[9] = Evaluated for the apparent partition coefficient between 1-octanol and phosphate buffer at pH 5.0.; type: physicochemical; details: 1-octanol/phosphate buffer; in short: as §2
Homo sapiens [10] = species on record: Homo sapiens; assay: Evaluated for the Steady-state fluxes (Jss) for delivery of total Naproxen species through excised human skin in vitro in Isotonic phosphate buffer (0.05 M) at pH 5.0; type: ADME; in short: as §3
[11] = Evaluated for the hydrolysis rate in 80% human serum (mean; n=2) at a pH of 7.4; type: ADME; details: pH 7.4; in short: as §1
[12] = Evaluated for the hydrolysis rate in phosphate buffer at 5.0 at 37 degrees Centigrade.; type: ADME; details: pH 5; in short: as §5
[13] = Evaluated for the hydrolysis rate in phosphate buffer at pH 7.4 at 37 degrees Centigrade; type: ADME; in short: as §5
Homo sapiens [14] = species on record: Homo sapiens; assay: Evaluated for the Steady-state fluxes (Jss) for delivery of total Naproxen species through excised human skin in vitro in isotonic phosphate buffer (0.05 M) at pH 5.0; type: ADME; in short: as §3
Homo sapiens [15] = species on record: Homo sapiens; assay: Evaluated for the Steady-state fluxes (Jss) for delivery of total Naproxen species through excised human skin in vitro in isotonic phosphate buffer (0.05 M) at pH 7.4; type: ADME; in short: as §3
Homo sapiens [16] = species on record: Homo sapiens; assay: Evaluated for the Steady-state fluxes (Jss) for delivery of total Naproxen species through excised human skin in Vitro in Isotonic phosphate buffer (0.05 M) at pH 5.0; type: ADME; in short: as §3

| Structure (SMILES) | 50% naproxen formed [1] [min] | logD [2] | Jss (Homo sapiens [3]) [nM hr-1 cm**-2] | solubility [4] [mM] | half-life [5] [h] | solubility [6] [mM] | half-life [7] [h] | half-life [8] [h] | logD [9] | Jss (Homo sapiens [10]) [nM hr-1 cm**-2] | half-life [11] [min] | half-life [12] [h] | half-life [13] [h] | Jss (Homo sapiens [14]) [nM hr-1 cm**-2] | Jss (Homo sapiens [15]) [nM hr-1 cm**-2] | Jss (Homo sapiens [16]) [nM hr-1 cm**-2] |
| --- | --- | --- | --- | --- | --- | --- | --- | --- | --- | --- | --- | --- | --- | --- | --- | --- |
| COc1ccc2cc(C(C)C(=O)OCCCCOC(=O)CCCN3CCN(C)CC3)ccc2c1 (configuration not stated) | 3 | 2.69 | 13.2 | 61 (≈ 28700 µg/mL) | 0.0167 | 50 (≈ 23500 µg/mL) | 48 | 893 | 1.41 | 1.2 |  |  |  |  |  |  |
| COc1ccc2cc(C(C)C(=O)OCCCCOC(=O)CN3CCOCC3)ccc2c1 (configuration not stated) | 11 |  |  |  | 0.217 |  |  |  |  |  |  |  |  |  |  |  |
| COc1ccc2cc(C(C)C(=O)OCCCCOC(=O)CCN3CCN(C)CC3)ccc2c1 (configuration not stated) | 5 | 3.04 |  | 142 (≈ 64700 µg/mL) |  | 432 (≈ 197000 µg/mL) |  |  | 1.2 |  | 4 | 432 | 16.8 | 0.6 | 7.7 |  |
| COc1ccc2cc(C(C)C(=O)OCCOC(=O)CN3CCOCC3)ccc2c1 (configuration not stated) | 25 | 2.14 |  | 0.05 (≈ 20.1 µg/mL) | 0.333 | 0.07 (≈ 28.1 µg/mL) | 33.6 | 161 | 2.62 |  |  |  |  | 0.6 | 0.7 |  |
| COc1ccc2cc(C(C)C(=O)OCCOC(=O)CN3CCN(C)CC3)ccc2c1 (configuration not stated) | 22 | 1.16 | 24.6 | 5.3 (≈ 2200 µg/mL) | 0.433 | 4.1 (≈ 1700 µg/mL) | 57.6 | 1600 | 0.43 |  |  |  |  |  |  | 2.2 |
| COc1ccc2cc(C(C)C(=O)OCCCCOC(=O)CN3CCN(C)CC3)ccc2c1 (configuration not stated) | 7 | 1.3 | 7.2 | 16.2 (≈ 7170 µg/mL) | 0.05 | 8.8 (≈ 3890 µg/mL) | 182 | 1920 | 0.94 |  |  |  |  |  |  | 0.2 |
